According to ChEMBL document CHEMBL4004786, “Nanomolar Antimalarial Agents against Chloroquine-Resistant Plasmodium falciparum from Medicinal Plants and Their Structure-Activity Relationships” (J Nat Prod, 2017):

What was measured:
[1] = system: Plasmodium falciparum; test: Antimalarial activity against chloroquine-resistant Plasmodium falciparum Dd2 assessed as parasite growth inhibition after 72 hrs by SYBR Green 1 assay; format: functional; conditions: Dd2, 72 h
Procedure, shortened: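 Viability was read by SYBR Green I DNA quantitation and normalized to DMSO-treated untreated controls. IC50 came from nonlinear regression, averaging at least three independent experiments run in triplicate, with standard deviations.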

[2] = system: WI-38; test: Cytotoxicity against human WI38 cells after 24 hrs by resazurin assay; conditions: WI-38, 24 h
[3] = Selectivity index, ratio of IC50 for human WI38 cells to IC50 for chloroquine-resistant Plasmodium falciparum Dd2; format: toxicity; conditions: read-out: Ratio IC50

Structure (SMILES)	IC50 [1] [nM]	IC50 [2] [nM]	selectivity ratio [3]
COC(=O)CCC(=O)OCC1=C2C[C@H]3[C@](O)(COC(=O)/C=C(\C)CO)[C@H]4C[C@H]4[C@]3(C)[C@@H]3C[C@@]4(OO)C5=C(/C(=C(\C)C(=O)OC)C(=O)[C@H](O)[C@@]5(C)[C@@H]5C[C@@H]54)[C@]23OC1=O	43	> 100000	–
CC(=O)OC[C@H]1[C@H]2C[C@H]2[C@]2(C)C=C3OC(=O)C(CO)=C3C[C@@H]12	> 25000	–	–
CO[C@]12OC(=O)C(C)=C1C1=C3[C@](C)([C@@H]4C[C@@H]4[C@@]3(O)C[C@@H]3[C@]14OC(=O)C1=C4C[C@H]4[C@](O)(COC(=O)/C(C)=C/COC(=O)CCC(=O)OC1)[C@H]1C[C@H]1[C@]34C)[C@H]2O	> 25000	–	–
COC(=O)/C(C)=C1\C(=O)[C@H](O)[C@]2(C)C3=C(C[C@@H]4[C@]5(OC(=O)C(CO)=C5C[C@H]5[C@](O)(COC(=O)C=C(C)C)[C@H]6C[C@H]6[C@]45C)[C@H]31)[C@H]1C[C@H]12	211	–	–
C/C=C(\C)C(=O)OC[C@]1(O)[C@H]2C[C@H]2[C@]2(C)[C@@H]3C[C@@]4(O)C5=C(C6=C(C)C(=O)O[C@]6(O)[C@H](O)[C@@]5(C)[C@@H]5C[C@@H]54)[C@@]34OC(=O)C(CO)=C4C[C@@H]12 [CHLORAMULTILIDE D]	> 25000	–	–
COC(=O)CCC(=O)OCC1=C2C[C@H]3[C@](O)(COC(=O)/C=C(\C)C=O)[C@H]4C[C@H]4[C@]3(C)[C@@H]3CC4=C5[C@H](/C(=C(\C)C(=O)OC)C(=O)[C@H](O)[C@@]5(C)[C@@H]5C[C@H]45)[C@]23OC1=O	5.2	8840	1700
C=C1C(=O)O[C@]23C4=C5C(=O)[C@H](O)[C@]6(C)C4=C(C[C@H]2[C@]2(C)C(C[C@]13[C@]5(C)C(=O)OC)[C@](O)(COC(=O)/C(C)=C/C)[C@H]1C[C@H]12)[C@H]1C[C@H]16 (some centres undefined)	4700	–	–
COC(=O)CCC(=O)OCC1=C2C[C@H]3[C@](O)(COC(=O)/C=C(\C)CO)[C@H]4C[C@H]4[C@]3(C)[C@@H]3C[C@@]4(OO)C5=C(C6=C(C)C(=O)O[C@]6(O)[C@H](O)[C@@]5(C)[C@@H]5C[C@@H]54)[C@]23OC1=O	94	–	–
C/C=C(\C)C(=O)OC[C@]1(O)[C@H]2C[C@H]2[C@]2(C)[C@@H]3CC4=C5[C@H](/C(=C(/C)C(=O)OC)C(=O)[C@H](O)[C@@]5(C)[C@@H]5C[C@H]45)[C@@]34OC(=O)C(COC(C)=O)=C4C[C@@H]12	13	160	12
C/C=C(\C)C(=O)OC[C@]1(O)[C@H]2C[C@H]2[C@]2(C)[C@@H]3CC4=C5[C@H](/C(=C(\C)C(=O)OC)C(=O)[C@H](O)[C@@]5(C)[C@@H]5C[C@H]45)[C@@]34OC(=O)C(C)=C4C[C@@H]12 [SARCANDROLIDE A]	320	–	–
C/C=C(\C)C(=O)OC[C@]1(O)[C@H]2C[C@H]2[C@]2(C)[C@@H]3C[C@@]4(O)C5=C(C6=C(C)C(=O)O[C@]6(O)[C@H](O)[C@@]5(C)[C@@H]5C[C@@H]54)[C@@]34OC(=O)C(COC(C)=O)=C4C[C@@H]12 [SARCANDROLIDE D]	> 25000	–	–
COC(=O)CCC(=O)OCC1=C2C[C@H]3[C@](O)(COC(=O)/C=C(\C)CO)[C@H]4C[C@H]4[C@]3(C)[C@@H]3C=C4C5=C(C6=C(C)C(=O)O[C@]6(O)[C@H](O)[C@@]5(C)[C@@H]5C[C@H]45)[C@]23OC1=O	198	–	–
C=C1C(=O)O[C@]23C4=C5C(=O)[C@H](O)[C@]6(C)C4=C(C[C@H]2[C@]2(C)C(C[C@]13[C@]5(C)C(=O)OC)[C@](O)(COC(=O)/C(C)=C/COC(=O)CCC(=O)OC)[C@H]1C[C@H]12)[C@H]1C[C@H]16 (some centres undefined)	99	15500	157
COC(=O)/C(C)=C1\C(=O)[C@H](O)[C@]2(C)C3=C1[C@]14OC(=O)C5=C1C[C@H]1[C@](O)(COC(=O)/C(C)=C/COC(=O)CCC(=O)OC5)[C@H]5C[C@H]5[C@]1(C)[C@@H]4C[C@]3(O)[C@H]1C[C@H]12	> 25000	–	–
C=C1[C@H]2C[C@H]2[C@@]2(C)[C@H]1[C@@H](OC(C)=O)C1=C(C)C(=O)O[C@@]13C1=C4[C@@](C)(C(=O)[C@@]5(O)OC(=O)C(C)=C15)[C@@H]1C[C@@H]1[C@@]4(O)C[C@H]32	> 25000	–	–
COC(=O)/C(C)=C1\C(=O)[C@H](O)[C@]2(C)C3=C(C[C@@H]4[C@]5(OC(=O)C6=C5C[C@H]5[C@](O)(COC(=O)/C(C)=C/COC(=O)CCC(=O)OC6)[C@H]6C[C@H]6[C@]45C)[C@H]31)[C@H]1C[C@H]12 [SHIZUKAOL B]	27	16700	619
C/C=C(\C)C(=O)OC[C@]1(O)[C@H]2C[C@H]2[C@]2(C)[C@@H]3C[C@@]4(O)C5=C(/C(=C(\C)C(=O)OC)C(=O)[C@H](O)[C@@]5(C)[C@@H]5C[C@@H]54)[C@@]34OC(=O)C(COC(C)=O)=C4C[C@@H]12 [SARCANDROLIDE E]	> 25000	–	–
COC(=O)/C(C)=C1\C(=O)[C@H](O)[C@]2(C)C3=C(C[C@@H]4[C@]5(OC(=O)C(CO)=C5C[C@H]5[C@H](CO)[C@H]6C[C@H]6[C@]45C)[C@H]31)[C@H]1C[C@H]12	11400	–	–

Structure (SMILES)	IC50 [1] [nM]	IC50 [2] [nM]	selectivity ratio [3]
COC(=O)/C(C)=C1\C(=O)[C@H](O)[C@]2(C)C3=C(C[C@@H]4[C@]5(OC(=O)C(C)=C5C[C@H]5[C@H](COC(C)=O)[C@H]6C[C@H]6[C@]45C)[C@H]31)[C@H]1C[C@H]12	1800	–	–
CC1=C2[C@H]3[C@@H]4C(=C[C@@H]5[C@]36OC(=O)C(CO)=C6C[C@H]3[C@](O)(COC(=O)/C=C(\C)CO)[C@H]6C[C@H]6[C@]53C)[C@H]3C[C@H]3[C@]4(C)[C@@H](O)[C@@]2(O)OC1=O	9900	–	–
CC1=C2CC3=C(C)[C@H]4C[C@H]4[C@]3(C)C[C@@H]2OC1=O	> 25000	–	–
COC(=O)/C(C)=C1\C(=O)[C@H](O)[C@]2(C)C3=C(C[C@@H]4[C@]5(OC(=O)C(CO)=C5C[C@H]5[C@H](COC(C)=O)[C@H]6C[C@H]6[C@]45C)[C@H]31)[C@H]1C[C@H]12	580	–	–
COC(=O)/C(C)=C1\C(=O)[C@H](O)[C@]2(C)C3=C(C[C@@H]4[C@]5(OC(=O)C(CO)=C5C[C@H]5[C@](O)(COC(=O)/C(C)=C/CO)[C@H]6C[C@H]6[C@]45C)[C@H]31)[C@H]1C[C@H]12 [SARCANDROLIDE B]	265	–	–
COC(=O)/C(C)=C1\C(=O)[C@H](O)[C@]2(C)C3=C(C[C@@H]4[C@]5(OC(=O)C(CO)=C5C[C@H]5[C@](O)(CO)[C@H]6C[C@H]6[C@]45C)[C@H]31)[C@H]1C[C@H]12	4600	–	–
COC(=O)/C(C)=C1\C(=O)[C@H](O)[C@]2(C)C3=C(C[C@@H]4[C@]5(OC(=O)C(CO)=C5C[C@H]5[C@](O)(COC(=O)/C=C(\C)CO)[C@H]6C[C@H]6[C@]45C)[C@H]31)[C@H]1C[C@H]12	111	–	–
CC1=C2C3=C4[C@](C)([C@@H]5C[C@@H]5[C@@]4(O)C[C@@H]4[C@]35OC(=O)C3=C5C[C@H]5[C@](O)(COC(=O)/C(C)=C/COC(=O)CCC(=O)OC3)[C@H]3C[C@H]3[C@]45C)[C@@H](O)[C@@]2(O)OC1=O [CHLORAMULTILIDE C]	> 25000	–	–
C[C@@H]1CC[C@H]2[C@@H](C)C(=O)O[C@@H]3O[C@@]4(C)CC[C@@H]1[C@]32OO4 [ARTEMISININ]	4	–	–
C=C1[C@H]2C[C@H]2[C@@]2(C)[C@H]1[C@@H](OC(C)=O)C1=C(C)C(=O)O[C@@]13C1=C4[C@](C)([C@@H]5C[C@@H]5[C@@]4(O)C[C@H]32)[C@@H](O)C(=O)/C1=C(/C)C(=O)OC	> 25000	–	–
COC(=O)/C(C)=C1\C(=O)[C@H](O)[C@]2(C)C3=C1[C@]14OC(=O)C(C)=C1C[C@H]1[C@](O)(CO)[C@H]5C[C@H]5[C@]1(C)[C@@H]4C[C@]3(OO)[C@H]1C[C@H]12	5300	–	–
CC1=C2C3=C4[C@](C)([C@@H]5C[C@@H]5[C@@]4(O)C[C@@H]4[C@]35OC(=O)C3=C5C[C@H]5[C@](O)(COC(=O)/C=C(\C)COC(=O)CCC(=O)OC3)[C@H]3C[C@H]3[C@]45C)[C@@H](O)[C@@]2(O)OC1=O	7100	–	–
C[C@@]12C=C3OC(=O)C(CO)=C3C[C@H]1[C@@H](CO)[C@H]1C[C@H]12	> 25000	–	–
C=C1[C@@H]2C[C@@H]2[C@]2(C)[C@@H]3CC4=C5[C@H](/C(=C(\C)C(=O)OC)C(=O)[C@H](O)[C@@]5(C)[C@@H]5C[C@H]45)[C@@]34OC(=O)C(C)=C4C[C@@H]12	1500	–	–
COC(=O)/C(C)=C1\C(=O)[C@H](O)[C@]2(C)C3=C(C[C@@H]4[C@]5(OC(=O)C(COC(C)=O)=C5C[C@H]5[C@](O)(COC(=O)C=C(C)C)[C@H]6C[C@H]6[C@]45C)[C@H]31)[C@H]1C[C@H]12	860	–	–
COC(=O)/C(C)=C1\C(=O)[C@H](O)[C@]2(C)C3=C1[C@]14OC(=O)C5=C1C[C@H]1[C@](O)(COC(=O)/C=C(\C)COC(=O)CCC(=O)OC5)[C@H]5C[C@H]5[C@]1(C)[C@@H]4C[C@]3(OO)[C@H]1C[C@H]12	474	–	–
C=C1[C@H]2C[C@H]2[C@@]2(C)[C@H]1[C@@H](OC(C)=O)C1=C(C)C(=O)O[C@@]13C1=C4[C@](O)(C[C@H]32)[C@H]2C[C@H]2[C@]4(C)CC(=O)/C1=C(/C)C(=O)OC	> 25000	–	–
